Experimental data from PubChem BioAssay.
Records with an inconclusive call do not appear.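 Rule for the calls, unless noted: active = viability increase at or above a cutoff of the median across tested compounds plus 3 SD (cut at about 8.5% in these data, passing the limit was not always enough); inconclusive = some gains above the cutoff, reason not given; inactive = the rest.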

Tests used:
[1] = OD615 S. cerevisiae growth inhibition, permissive medium, pilot counter-assay, permissive growth control for S. cerevisiae lifespan shortening project (AID 705;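 active = growth inhibition above 25% in both replicates, a cutoff set 3 SD above the mean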); settings: OD615, 24 h, at 10 µM, active compounds read high
Procedure, shortened: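 System: Engineered DeaD yeast | Buffer or medium: SC raffinose/galactose permissive medium | Doses: 10 µM single dose, 0.25% DMSO | Times: 24 h exposure, 30 °C | Measured by: OD615 turbidity read | Read-out: Yeast growth inhibition indicated by reduced 24 h OD615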

[2] = Restrictive medium S. cerevisiae growth inhibition, OD615, pilot screen of yeast lifespan reduction project, restrictive growth control (AID 706;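 active = growth inhibition above a set limit, 3 SD over mean compound inhibition, in both replicates, cut at about 43% in these data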;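 note: modified DeaD lifespan yeast strain shifted to restrictive glucose medium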); settings: OD615, 48 h, at 10 µM, active compounds read high
Procedure, shortened: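 Assay system: engineered S. cerevisiae DeaD strain; Buffer or medium: CSMM-D glucose medium; Dosing: 10 µM compound, 0.25% DMSO; Times: cell pre-growth 4 h, compound exposure 48 h, 30 °C; Detection: absorbance (optical density) measured at 615 nm.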

[3] = viability gain of MRP-1-high H69AR cells under doxorubicin, pilot screen, MRP-1 activator project, CellTiter-Glo, duplicate (AID 807); settings: H69AR viability with doxorubicin, CellTiter-Glo luminescence; at 10 µM; active compounds read high;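 note: compound pretreatment 18-22 h then 72 h combined with doxorubicin; 0% = doxorubicin alone and 100% = vehicle without doxorubicin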
[4] = growth suppression of beta-catenin knockout HCT116, pilot screen, human colon tumor cells (AID 823;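 active = cell viability at or below a set limit in both duplicate runs, the limit being the all-compound median minus 4 SD, cut at about 23% in these data, passing the limit was not always enough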;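 note: 0% = wells killed by 20 µM Hyamine and 100% = untreated DMSO cell wells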); settings: CellTiter-Glo, 60 h, at 10 µM, active compounds read low
[5] = growth suppression of PTEN-deleted HCT116, pilot screen, cell-based, HCT116 clonal line, CellTiter-Glo (AID 824;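 active = viability at or below 27.92% in each of two runs, the all-compound median minus 4 SD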;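 note: 0% = 20 µM Hyamine control and 100% = vehicle cell control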); settings: 60 h, at 10 µM, active compounds read low
[6] = inhibitors of the yeast RAM network, pilot screen, dse1pr::URA3 reporter, 5-FOA selection (AID 869;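 active = inhibition over a set limit, the all-compound mean plus 3 SD, in both replicate runs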;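 note: 0% = DMSO wells with no growth and 100% = 10 µM 1-NA-PP1 with full growth; RAM network block rescues cells from 5-FOA so hits raise OD615 growth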); settings: S. cerevisiae dse1pr::URA3 5-FOA growth, OD615, 2 d; at 10 µM; active compounds read high; strain carries analog-sensitive mutant Cbk1 kinase
[7] = RAM signaling pathway blockade in yeast – S. cerevisiae, Pdr1DBD-CYC8 efflux-inhibited sensitized strain, primary screen (AID 1298;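 active = RAM network inhibition above 8.4% in each of two replicates, 3 SD over the compound average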;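 note: 0% = DMSO untreated cells without growth and 100% = 10 µM 1-NA-PP1 full growth; higher means more yeast growth rescued from 5-FOA killing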); settings: S. cerevisiae cbk1-as DSE1-URA3 strain, 5-FOA growth OD615, 2 d; at 50 µM; active compounds read high

COc1ccc(C(=O)Nc2cccc(C(C)=O)c2)cc1S(=O)(=O)N1CCOCC1
inactive: growth inhibition [1] -23.9% | growth inhibition [2] -18.5% | viability increase [3] -1.76% | viability [4] 92% | viability [5] 96% | inhibition [6] 2.08% | RAM network inhibition [7] 2.08%

CC(=O)c1c(C)[nH]c(C(=O)N2CCN(c3ncccn3)CC2)c1C
inactive: growth inhibition [1] -2.15% | growth inhibition [2] -5.67% | viability increase [3] -1.39% | viability [4] 86.8% | viability [5] 96.6% | inhibition [6] 1.43% | RAM network inhibition [7] -0.51%

Cc1c(Br)cc(C(=O)NCCCN2CCOCC2)c(C)c1C
inactive: growth inhibition [1] -0.405% | growth inhibition [2] -4.69% | viability increase [3] -3.23% | viability [4] 94.8% | viability [5] 93.6% | inhibition [6] 0.595% | RAM network inhibition [7] 0.82%

C=CCNc1nc2c(c(=O)n(C)c(=O)n2C)n1Cc1ccc(F)cc1
inactive: growth inhibition [1] -0.85% | growth inhibition [2] -2.67% | viability increase [3] -2.03% | viability [4] 63.3% | viability [5] 66.9% | inhibition [6] 0.835% | RAM network inhibition [7] 2.3%

COc1ccc(C)c2sc(=NC(=O)c3ccc(C#N)cc3)n(C)c12
inactive: growth inhibition [1] -5.79% | growth inhibition [2] -17.2% | viability increase [3] -3.95% | viability [4] 85.3% | viability [5] 81.6% | inhibition [6] 0.96% | RAM network inhibition [7] 1.83%

CCOC(=O)Cn1c(C(C)=O)nc2ccccc21
inactive: growth inhibition [1] -18.1% | growth inhibition [2] -25.1% | viability increase [3] 0.94% | viability [4] 102% | viability [5] 94.8% | inhibition [6] 0.28% | RAM network inhibition [7] 0.32%

Cc1sc2ncn(CC(=O)NCc3ccccn3)c(=O)c2c1S(=O)(=O)N1CCOCC1
inactive: growth inhibition [1] -11.7% | growth inhibition [2] -5.54% | viability increase [3] 1.3% | viability [4] 101% | viability [5] 99.5% | inhibition [6] 0.485% | RAM network inhibition [7] 3.01%

COc1ccc(CN2CCN(C(=O)c3ccco3)CC2)cc1OCc1ccccc1
inactive: growth inhibition [1] -9.2% | growth inhibition [2] -18.8% | viability increase [3] -2.34% | viability [4] 88% | viability [5] 83.3% | inhibition [6] 0.95% | RAM network inhibition [7] 2.98%

O=C(Oc1ccccc1)N1CCN(c2ccc(F)cc2)CC1
inactive: growth inhibition [1] -11.1% | growth inhibition [2] -5.32% | viability increase [3] 1.92% | viability [4] 95.8% | viability [5] 85.5% | inhibition [6] 0.665% | RAM network inhibition [7] 5.1%

Cn1c(C(=O)NCCN2CCCCCC2)cc2c(=O)n(C)c3ccccc3c21
inactive: growth inhibition [1] -1.66% | growth inhibition [2] 0.56% | viability increase [3] -5.04% | viability [4] 65.7% | viability [5] 74.9% | inhibition [6] 1.29% | RAM network inhibition [7] 5.21%

Cc1nc2ccccc2c2oc(C(=O)NCCN3CCN(C)CC3)cc12
inactive: growth inhibition [1] -12.1% | growth inhibition [2] -15.1% | viability increase [3] -1.69% | viability [4] 89.4% | viability [5] 98.8% | inhibition [6] 1.64% | RAM network inhibition [7] 3.28%

CC1(C)CC(=O)C=C(NCCc2ccc(S(N)(=O)=O)cc2)C1
inactive: growth inhibition [1] -8.44% | growth inhibition [2] -12% | viability increase [3] -0.64% | viability [4] 94.3% | viability [5] 96.2% | inhibition [6] 1.18% | RAM network inhibition [7] 1.82%

CCOC(=O)CN1CC23C=CC(O2)C(C(=O)N2CCN(c4ccc(F)cc4)CC2)C3C1=O (centres undefined)
inactive: growth inhibition [1] 7.71% | growth inhibition [2] 5.64% | viability increase [3] -2.12% | viability [4] 86.7% | viability [5] 93.2% | inhibition [6] 1.45% | RAM network inhibition [7] -0.56%

CCCc1cc(C(=O)NCc2cccs2)no1
inactive: growth inhibition [1] -11.4% | growth inhibition [2] 21.3% | viability increase [3] -3.29% | viability [4] 101% | viability [5] 94.1% | inhibition [6] 1.34% | RAM network inhibition [7] 0.74%

Cc1c(NC(=O)C(C)N2C(=O)C3C4C=CC(C4)C3C2=O)c(=O)n(-c2ccccc2)n1C (centres undefined)
inactive: growth inhibition [1] -8.7% | growth inhibition [2] -11.3% | viability increase [3] -0.72% | viability [4] 95.4% | viability [5] 93.2% | inhibition [6] 1.39% | RAM network inhibition [7] 2.56%

O=C(CSc1ncn[nH]1)Nc1nnc(-c2ccccc2)s1
inactive: growth inhibition [1] 6.24% | growth inhibition [2] 11.1% | viability increase [3] 4.9% | viability [4] 94.3% | viability [5] 93.7% | inhibition [6] -0.75% | RAM network inhibition [7] 0.61%

O=C1CCc2cc(S(=O)(=O)NC(Cc3ccccc3)C(=O)NC3CCCC3)ccc2N1 (centres undefined)
inactive: growth inhibition [1] -11.3% | growth inhibition [2] -9.16% | viability increase [3] -0.35% | viability [4] 96.8% | viability [5] 98.8% | inhibition [6] 1.86% | RAM network inhibition [7] 0.41%
